High-throughput results deposited in PubChem BioAssay by several laboratories.
A selection: hits, their analogues and other compounds. The true share with any hit is near 4.1%.
hERG rescue – hERG (human) protection from proarrhythmic block; activation (rescue from dofetilide block), less the hit threshold, % at 10 µM; CHO-hERG, FluxOR thallium flux, dofetilide IC70 present; actives 0.51% (n = 310,000); Q12809; AID 1511;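 active = activation above the mean of controls blocked by dofetilide plus 5 SD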;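 note: thallium influx through hERG after potassium depolarization seen as dye fluorescence rise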
Target sequence (Q12809 whole entry, looked up): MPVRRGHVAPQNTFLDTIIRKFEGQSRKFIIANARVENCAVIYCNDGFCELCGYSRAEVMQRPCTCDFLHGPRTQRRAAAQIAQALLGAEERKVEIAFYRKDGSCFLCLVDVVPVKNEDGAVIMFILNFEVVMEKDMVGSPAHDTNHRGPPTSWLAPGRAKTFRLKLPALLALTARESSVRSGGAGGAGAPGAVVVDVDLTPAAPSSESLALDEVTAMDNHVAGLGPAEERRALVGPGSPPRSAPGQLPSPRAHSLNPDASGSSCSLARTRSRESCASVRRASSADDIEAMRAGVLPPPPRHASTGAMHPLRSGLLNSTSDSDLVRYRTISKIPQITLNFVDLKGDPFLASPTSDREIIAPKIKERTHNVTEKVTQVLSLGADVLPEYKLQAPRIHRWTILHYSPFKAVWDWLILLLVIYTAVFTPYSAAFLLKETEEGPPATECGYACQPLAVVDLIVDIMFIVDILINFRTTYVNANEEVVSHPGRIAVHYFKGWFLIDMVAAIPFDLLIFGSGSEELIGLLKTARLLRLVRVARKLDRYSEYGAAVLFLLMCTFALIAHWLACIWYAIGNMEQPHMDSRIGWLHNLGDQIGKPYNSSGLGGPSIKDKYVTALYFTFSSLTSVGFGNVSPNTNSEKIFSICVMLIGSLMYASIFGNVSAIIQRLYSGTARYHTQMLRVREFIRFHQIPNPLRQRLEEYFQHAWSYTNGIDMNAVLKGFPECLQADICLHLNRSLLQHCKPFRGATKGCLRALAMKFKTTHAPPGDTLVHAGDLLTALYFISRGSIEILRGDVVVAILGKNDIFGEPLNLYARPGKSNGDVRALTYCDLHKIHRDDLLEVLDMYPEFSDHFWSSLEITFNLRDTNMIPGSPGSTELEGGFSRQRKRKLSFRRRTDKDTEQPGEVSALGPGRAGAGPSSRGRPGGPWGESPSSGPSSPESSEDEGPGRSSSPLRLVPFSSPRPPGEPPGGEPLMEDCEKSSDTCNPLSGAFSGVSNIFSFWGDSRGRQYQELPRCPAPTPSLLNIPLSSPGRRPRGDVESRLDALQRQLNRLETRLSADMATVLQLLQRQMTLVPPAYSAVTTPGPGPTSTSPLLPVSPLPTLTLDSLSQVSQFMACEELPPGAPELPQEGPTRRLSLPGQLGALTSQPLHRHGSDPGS
KCNK9 block – human KCNK9 channel inhibition; Q9NPC2; actives 1.2% (n = 310,000); HEK293 KCNK9, FluxOR thallium flux fluorescence; hits give low values; AID 488922; B-score at 10 µM;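 active = ratio B-score over 3 SD below the library mean, with starting fluorescence within 5 SD of its mean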;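 note: negative B-score means less thallium flux so channel inhibition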
KCC2 mod – modulates chloride dependent transport by human KCC2; Q9H2X9; KCC2 cells, thallium flux FluoZin-2 fluorescence; B-score of Tl+ flux slope (higher = more flux/activation; lower = inhibition) at 10 µM; actives 2.2% (n = 190,000);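 active = thallium flux slope and its plate-corrected score both differing from the plate sample mean at a set confidence after two filtering rounds, in either direction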;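 note: slope of fluorescence scaled to starting intensity during 10 to 20 s after thallium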
KCNQ1 act – potentiates or activates the human KCNQ1 potassium channel. CHO-K1 KCNQ1, thallium flux FluxOR fluorescence; hits give high values. B-score at 10 µM. actives 0.35% (n = 310,000). AID 2648;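 active = fluorescence ratio B-score, a plate-corrected score, at least three library SD, with initial intensity B-score within 5 SD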
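Doses: Single concentration per compound, DMSO matched to controls | Test system: KCNQ1-transfected CHO-K1 cells | Timing: 90 min dye loading and 20 min compound exposure, both at room temperature | Measured by: Kinetic FluxOR thallium fluorescence, 10-s 1-Hz baseline, 110-s post-stimulus read | Medium: Assay buffer with matched DMSO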
KCNK3 inh – human KCNK3 channel inhibition, primary screen; B-score at 10 µM; CHO-KCNK3 thallium flux, FluxOR fluorescence; hits give low values; actives 0.84% (n = 340,000); O14649;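 active = B-score under library mean minus 4 SD, starting fluorescence ratio at most library mean plus 5 SD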;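 note: more negative B-score means stronger inhibition of thallium flux through KCNK3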
KCNQ1 inh – human KCNQ1 channel inhibition; actives 1.3% (n = 310,000); P51787; B-score at 10 µM; AID 2642; CHO-K1 KCNQ1, FluxOR thallium flux fluorescence; hits give high values;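 active = compounds whose thallium flux B-score, printed positive for inhibition, exceeds three library SD while starting fluorescence stays within three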;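 note: channel opened by potassium depolarization with thallium stimulus after 20 min compound exposure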
Numbers without * were called inactive; i = inactive; nt = no result shown.

SMILES	hERG rescue	KCNK9 block	KCC2 mod	KCNQ1 act	KCNK3 inh	KCNQ1 inh
N#C/C(=C/c1ccc(N2CCOCC2)o1)C(=O)Nc1ccccc1	-34	-6.6*	i	i	i	i
CCCC(C)C(=O)Nc1nc(C)c(-c2csc(Nc3ccccc3OC)n2)s1 (stereo not given)	-10	-6.9*	0.96	i	i	i
Clc1ccccc1C1CC(c2ccccc2)=Nc2ccccc2N1 (stereo not given)	-15	i	0.69	i	i	6*
CCn1c(CC(=O)Nc2ccc(F)cc2)nnc1SCC(=O)Nc1nncs1	-7	i	nt	i	i	i
Nc1cc(=O)[nH]c(SCc2nc3ccccc3n2Cc2ccccc2)n1	6.1*	i	-0.0072	i	i	i
CCOC(=O)c1cc2c3ccccc3n(CC)c2nc1N	-1	i	0.11	i	i	i
CC(CCc1ccccc1)NC(=O)c1ccc(C(=O)NC(C)CCc2ccccc2)cc1 (stereo not given)	nt	nt	-0.31	nt	i	nt
O=C(CSc1ccc(Cl)cc1)N/N=C/c1cccnc1	8.2*	i	-0.27	i	i	i
O=C(Nc1ccc(F)cc1)Oc1ccccc1N1CCOCC1	-10	i	-0.66	i	i	i
NCCCC(=O)N1c2ccccc2Sc2ccc(Cl)cc21	-3	i	nt	i	i	i
Cc1ccc(/C=C(/C#N)C(=O)NC(C)c2ccccc2)o1 (stereo not given)	-3	i	-0.047	i	i	i
COc1ccc(NC(=O)N2CCc3ccccc3C2)c(OC)c1	-3	i	nt	i	i	i
O=C(NCC1CCCO1)c1ccccc1-c1nc(-c2ccc(Cl)cc2)no1 (stereo not given)	-15	i	-0.013	i	i	6*
O=C(c1ccccc1O)N1N=C(c2ccccc2)CC1(O)C(F)(F)F (stereo not given)	-13	i	-0.95	i	i	6*
CCN1C(=O)/C(=C/c2ccc(C)s2)SC1=Nc1ccc(OC)cc1	-8	i	-1.4	i	i	i
Cc1ccc(/C=N/n2c(COc3ccccc3)n[nH]c2=S)s1	-9	i	16*	i	i	i
COCCNC(=O)C(c1ccc(F)cc1)N(C(=O)CCC(=O)Nc1ccccn1)c1ccc(C)cc1 (stereo not given)	-9	i	nt	i	i	i
O=C(OCc1ccccc1)N1CCC2CC1c1cc(-c3ccc4c(c3)OCO4)ccc12 (stereo not given)	nt	nt	nt	nt	i	nt
Cc1ccc(NC(=O)N(Cc2cccnc2)Cc2ccco2)cc1C	-16	i	0.65	i	i	i
CC1CCc2nc3ccccc3c(C(=O)OCC(=O)N3CCc4ccccc43)c2C1 (stereo not given)	-3	i	-0.069	i	i	i
Cc1cnc(NC(=O)Cc2ccc(C)c(C)c2)s1	-4	i	nt	i	i	i
O=C1Cc2cc(S(=O)(=O)NCc3ccc(F)cc3)ccc2N1	nt	nt	nt	nt	i	nt
Cc1c(CNCCC2=CCCCC2)c(C(=O)O)c(C)n1Cc1ccccc1	6.6*	i	0.015	i	i	i
Nc1ncnc2c1ncn2[C@@H]1O[C@H](CNC(=O)[C@@H](N)COCc2ccccc2)[C@@H](O)[C@H]1O	nt	nt	nt	nt	i	nt
CNC(=O)c1ccccc1Nc1ccc(SC(F)F)cc1	-12	i	nt	i	i	6*
SMILES	hERG rescue	KCNK9 block	KCC2 mod	KCNQ1 act	KCNK3 inh	KCNQ1 inh
Cc1ccc2nc(/C(C#N)=C\c3cc(C)n(-c4cccc([N+](=O)[O-])c4)c3C)[nH]c2c1	-12	i	nt	i	i	8*
CC1CCCC(NC(=S)NC(=O)c2cncc(Br)c2)C1C (stereo not given)	4	i	51*	i	i	i
O=C(Nc1ccon1)c1nc[nH]c1C(=O)N1CCN(c2ccccc2)CC1	nt	nt	nt	nt	i	nt
CSCCC(NC(=O)CCNC(=O)c1ccccc1Cl)c1nc2ccccc2[nH]1 (stereo not given)	nt	nt	nt	nt	i	nt
CC1CCCCN1C(=O)COc1ccc(S(=O)(=O)N2CCCC2)cc1[N+](=O)[O-] (stereo not given)	nt	nt	nt	nt	i	nt
CCOC(=O)N1CCN(S(=O)(=O)c2ccc3c4c(cccc24)C(=O)N3)CC1	-9	i	nt	i	i	i
Cc1oc(-c2ccccc2)nc1CS(=O)CC(=O)O (stereo not given)	-3	i	2.9*	i	i	i
CCOC(=O)[C@H]1[C@H]2COc3ccc(Br)cc3[C@H]2N2C(=O)CN(Cc3ccc(C)cc3)C(=O)[C@@]12C	nt	nt	nt	nt	i	nt
CC1CCN(C(=O)c2ncn(Cc3ccccc3)c2C(=O)N2CCC(C)CC2)CC1	nt	nt	nt	nt	i	nt
CC1(C)C2CCC1(C)C(SC(=N)N)C2 (stereo not given)	nt	nt	nt	nt	i	nt
CCOC(=O)C1CCN(c2cc3c(cc2NC(=O)c2ccc(OC)c(OC)c2)n(C)c(=O)n3C)CC1	-7	-6.8*	nt	i	i	i
O=C(NC(=S)Nc1ncc(Br)cc1Br)c1ccccc1	1	i	nt	7*	i	i
Cc1c(C(=O)NCCN2CCOCC2)oc2ccccc12	48*	i	nt	i	i	i
CCOc1ccc(NC(=O)c2ccc3c(c2)CCN3S(C)(=O)=O)cc1	11*	i	nt	i	i	i
Cc1onc(-c2ccc(Cl)cc2Cl)c1-c1csc(N/N=C/c2ccccc2Cl)n1	-4	i	2.6	i	i	i
O=S(=O)(Nc1nc2ccccc2nc1Nc1ccc2c(c1)OCCO2)c1cccs1	1	i	-2.9	i	i	12*
Oc1ccccc1-c1nc2c3ccccc3c3ccccc3c2[nH]1	-3	i	0.42	i	i	6*
O=C(COC(=O)c1ccncc1)Nc1cccc2ccccc12	nt	nt	nt	nt	-8.8*	nt
O=C(/C(=C/O)N=Nc1ccccc1)c1ccncc1	-8	-7.6*	nt	i	i	i
CCCCCCCCN1[C@@H](CC(=O)OCC)c2ccc(C(F)(F)F)cc2S1(=O)=O	-2	i	nt	i	i	6*
Cc1cccc(-n2c(-c3csc(C(C)C)c3)n[nH]c2=S)c1	-10	i	7.6*	i	i	i
Cc1ccc(-c2n[nH]c(=S)n2/N=C/c2cccs2)cc1	-4	i	18*	i	i	i
Cc1[nH]c2ccccc2c1Cc1nnc(SCC(N)=O)o1	-3	i	0.53	i	i	i
